Assay results from different studies.
Lines come from different studies, so protocols differ. In brackets after ≈: the same amount, converted by molar mass.

Compound	test	system	setting	measurement	value
Clc1ccc(Nc2ncnc3ccc(-c4cccc(N5CCOCC5)c4)cc23)cc1	–	aqueous buffer	pH 7.4, 25 °C	thermodynamic solubility	< 0.4 µM
CCCCCCCCCCCCCCCC(=O)NCCO	–	aqueous buffer	12 h, pH 6.8, 37 °C	thermodynamic solubility	< 16 µg/mL
CCN(CC)CCNC(=O)c1cc(S(C)(=O)=O)ccc1OC	–	PBS	2 h, pH 7.4, 25 °C	kinetic solubility	394 µM (≈ 129 µg/mL)
O=C(Nc1ccc(OC(F)(F)F)cc1)N[C@H]1CC[C@H](Oc2ccc(C(=O)O)cc2)CC1	–	simulated gastric fluid	15 min, pH 1, 37 °C, acidic	solubility	0.0023 µg/mL (≈ 5.25e-06 mM)
CCCCCCCCCCCCCCCC(=O)NCCOC(=O)C[C@@H](CN)CC(C)C	–	aqueous buffer	12 h, pH 6.8, 37 °C	thermodynamic solubility	3780 µg/mL
CC[C@H](C)[C@H](NC(=O)[C@H](C)NC(=O)CNC(=O)[C@H](Cc1ccccc1)NC(=O)[C@H](CC(N)=O)NC(=O)[C@H](CC(N)=O)NC(=O)[C@H](CO)NC(=O)[C@H](CO)NC(=O)[C@H](Cc1c[nH]cn1)NC(=O)[C@@H](NC(=O)[C@H](CC(C)C)NC(=O)[C@H](Cc1ccccc1)NC(=O)[C@H](CC(N)=O)NC(=O)[C@H](C)NC(=O)[C@H](CC(C)C)NC(=O)[C@H](CCCNC(=N)N)NC(=O)[C@H](CCC(N)=O)NC(=O)[C@@H](NC(=O)[C@H](C)NC(=O)[C@@H]1CSSC[C@H](NC(=O)[C@@H](N)CCCCN)C(=O)N[C@@H](CC(N)=O)C(=O)N[C@@H]([C@@H](C)O)C(=O)N[C@@H](C)C(=O)N[C@@H]([C@@H](C)O)C(=O)N1)[C@@H](C)O)C(C)C)C(=O)N[C@@H](CC(C)C)C(=O)N[C@@H](CO)C(=O)N[C@@H](CO)C(=O)N[C@H](C(=O)N[C@@H](CC(N)=O)C(=O)N[C@H](C(=O)NCC(=O)N[C@@H](CO)C(=O)N[C@@H](CC(N)=O)C(=O)N[C@H](C(=O)N[C@@H](Cc1ccc(O)cc1)C(N)=O)[C@@H](C)O)C(C)C)[C@@H](C)O	–	PBS	1 h, pH 7.4	thermodynamic solubility	37 µg/mL
N#Cc1ccc(C[C@H](NC(=O)c2cc3cc(F)ccc3[nH]2)C(=O)N2CCc3ccccc32)cc1	–	aqueous buffer	2 h, pH 7.4, 37 °C	kinetic solubility	1 µM (≈ 0.452 µg/mL)
CO[C@H]1C[C@@H]2CC[C@@H](C)[C@@](O)(O2)C(=O)C(=O)N2CCCC[C@H]2C(=O)O[C@H]([C@H](C)C[C@@H]2CC[C@@H](O)[C@H](OC)C2)CC(=O)[C@H](C)/C=C(\C)[C@@H](O)[C@@H](OC)C(=O)[C@H](C)C[C@H](C)/C=C/C=C/C=C/1C	–	aqueous buffer	18 h, pH 7.4	thermodynamic solubility	6 µM
N#Cc1ccc(C[C@H](Nc2nnc(-c3ccc(Br)cc3)o2)C(=O)N2CCc3ccccc32)cc1	–	aqueous buffer	2 h, pH 7.4, 37 °C	kinetic solubility	1.8 µM (≈ 0.926 µg/mL)
Fc1ccccc1Nc1nc(-c2ccncc2)nc2c1CNCC2	–	PBS	24 h, pH 7.4	thermodynamic solubility	596 µM
Cc1ccc(-c2nnc(N[C@@H](Cc3ccc(C#N)cc3)C(=O)N3CCc4ccccc43)o2)cc1	–	aqueous buffer	2 h, pH 7.4, 37 °C	kinetic solubility	5.4 µM (≈ 2.43 µg/mL)
Cc1ccccc1CN1C(=O)C2=C(CCN(Cc3ccccc3)C2)N2CCN=C12	shake flask	aqueous buffer	pH 4.5	solubility	98600 µg/mL (≈ 255 mM)
CN1CCN(c2cccc(-c3ccc4ncnc(Nc5ccc(Cl)c(Cl)c5)c4c3)c2)CC1	–	aqueous buffer	pH 7.4, 25 °C	thermodynamic solubility	< 1.7 µM
Cc1nccn1CC1CCc2c(c3ccccc3n2C)C1=O (stereo not shown)	–	PBS	2 h, pH 7.4, 25 °C	kinetic solubility	110 µM (≈ 32.3 µg/mL)
N#Cc1ccc(C[C@H](Nc2c(Nc3ccc(F)cc3)c(=O)c2=O)C(=O)N2CCc3ccccc32)cc1	–	aqueous buffer	2 h, pH 7.4, 37 °C	kinetic solubility	11.8 µM (≈ 5.67 µg/mL)
O=[N+]([O-])c1ccc(Nc2ncnc3ccc(-c4cccc(N5CCOCC5)c4)cc23)cc1C(F)(F)F	–	aqueous buffer	pH 7.4, 25 °C	thermodynamic solubility	< 0.4 µM
